Data taken from ChEMBL document CHEMBL4052820, “RNA G-Quadruplexes in Kirsten Ras (KRAS) Oncogene as Targets for Small Molecules Inhibiting Translation” (J Med Chem, 2017).
The source made the active and inactive calls. No cut-off for these calls is given here.

Assays:
PANC-1 [1] = experiment: Induction of apoptosis in human PANC1 cells assessed as activation of caspase-3/7 at 0.8 to 1.6 uM; assay type: functional, cell-based
Summary of the method: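 Caspase-3/7 activity in treated Panc-1 cells was read with a homogeneous fluorogenic caspase-3/7 kit per the manufacturer.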

PANC-1 [2] = experiment: Downregulation of KRAS mRNA expression in human PANC1 cells at 1.6 uM after 6 to 24 hrs by qRT-PCR method relative to control; assay type: functional
Summary of the method: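 Panc-1 cells were seeded at 18 × 10^3/well and treated the next day. Total RNA was extracted 6 and 24 h later. cDNA was made with oligo-dT plus random hexamers and M-MLV reverse transcriptase (1 h, 37 °C). Multiplex probe qPCR measured KRAS against HPRT and β2-microglobulin (50 cycles: 10 s 95 °C, 60 s 58 °C).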

[3] = Binding affinity to human KRAS utr-z G-quadruplex RNA by fluorescence titration method
Summary of the method: (§1)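 KD was obtained from fluorescence titrations of ligand with G4 RNA in 50 mM Tris-HCl, pH 7.4, 100 mM KCl.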

Homo sapiens [4] = species: Homo sapiens; experiment: Stabilization of human KRAS 5'-UTR G-quadruplex RNA transfected in human PANC1 cells assessed as inhibition of translation at 0.3 to 1.6 uM preincubated for 6 hrs followed by transfection measured after 48 hrs by dual-glo luciferase reporter gene assay; assay type: cell-based
Summary of the method: (§2)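 Panc-1 cells (20 × 10^3) were treated the next day for 6 h. They were then transfected with jet-PEI using 10 ng Renilla reporter under the KRAS promoter including the 5′-UTR, plus 200 ng Firefly plasmid under a G4-mutated HRAS promoter. Dual-Glo luminescence was read 48 h later. Renilla/Firefly is given as T/C × 100 against untreated cells.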

Homo sapiens [5] = species: Homo sapiens; experiment: Stabilization of human KRAS 5'-UTR G-quadruplex RNA in human PANC1 cells assessed as inhibition of translation by measuring levels of KRAS protein at 1.6 uM after 48 hrs by Western blot method relative to control; assay type: cell-based; parameters: scale not given: the % may be the effect or the level left
Summary of the method: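 Panc-1 lysates (15 μg protein) were run on 12% SDS-PAGE and transferred to nitrocellulose. Membranes were blocked with 5% BSA in PBS-0.05% Tween and probed overnight at 4 °C with rabbit polyclonal anti-KRAS (1:250) and mouse anti-actin. HRP-conjugated secondaries were applied for 1 h, with chemiluminescent detection.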

Homo sapiens [6] = species: Homo sapiens; experiment: Stabilization of human KRAS utr-1 G-quadruplex RNA assessed as change in melting temperature at 1 to 4 ligand to RNA ratio after 1 hr by UV-visible spectrophotometer
Summary of the method: (§3)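 UV-melting curves of the G4 RNA were recorded at 260 and 296 nm in a 0.5 cm cuvette, in 50 mM Tris-HCl pH 7.4, 100 mM KCl. Ligand was tested at ligand/G4 ratio r = 1, 2 and 4. ΔTM is the TM increase over RNA alone.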

PANC-1 [7] = experiment: Induction of apoptosis in human PANC1 cells at 1.6 uM after 72 hrs by annexin V/propidium iodide staining-based flow cytometric method (reference value: 1.2%); assay type: functional
Summary of the method: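 Panc-1 cells were exposed to 1.6 μM compound for 72 h, stained with FITC-annexin V and propidium iodide, and apoptotic cells counted by flow cytometry.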

PANC-1 [8] = experiment: Inhibition of metabolic activity in human PANC1 cells after 72 hrs by resazurin assay; assay type: functional, cell-based; settings: PANC-1, 72 h
Summary of the method: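 Panc-1 cells were seeded at 10 × 10^3/well, treated after 1 day, incubated 72 h, then assayed with resazurin for metabolic activity. IC50 was reported.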

[9] = Drug uptake in human PANC1 cells at 3 uM after 4 hrs by flow cytometric method; assay type: ADME, cell-based; settings: panc-1, 4 h
Summary of the method: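 Panc-1 cells were seeded at 5 × 10^4/well and exposed the next day to 3 μM compound for 4 h. Cells were trypsinized, resuspended in PBS and analysed at once by flow cytometry (488 nm excitation, FL3 680 nm, log scale), at least 10^4 cells per sample, gated on FSC/SSC.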

[10] = Binding affinity to human KRAS utr-4 G-quadruplex RNA by fluorescence titration method
[11] = Selectivity ratio of Kd for WC RNA hairpin (unknown origin) to Kd for human KRAS utr-1 G-quadruplex RNA
[12] = Binding affinity to human KRAS utr-1 G-quadruplex RNA by fluorescence titration method; summary of the method: as §1
[13] = Binding affinity to human KRAS promoter G-quadruplex DNA by fluorescence titration method
Homo sapiens [14] = species: Homo sapiens; experiment: Stabilization of human KRAS utr-c G-quadruplex RNA assessed as change in melting temperature at 1 to 4 ligand to RNA ratio after 1 hr by UV-visible spectrophotometer; summary of the method: as §3
Homo sapiens [15] = species: Homo sapiens; experiment: Stabilization of human KRAS utr-z G-quadruplex RNA assessed as change in melting temperature at 1 to 4 ligand to RNA ratio after 1 hr by UV-visible spectrophotometer; summary of the method: as §3
[16] = Selectivity ratio of Kd for WC RNA hairpin (unknown origin) to Kd for human KRAS utr-4 G-quadruplex RNA
[17] = Selectivity ratio of Kd for WC RNA hairpin (unknown origin) to Kd for human KRAS utr-z G-quadruplex RNA
[18] = Binding affinity to WC RNA hairpin (unknown origin) by fluorescence titration method
[19] = Drug uptake in cytoplasm of human PANC1 at 3 uM after 4 hrs by Syto-14 fluorescent dye-based confocal microscopic method; assay type: ADME
Homo sapiens [20] = species: Homo sapiens; experiment: Stabilization of human KRAS 5'-UTR G-quadruplex RNA transfected in human PANC1 cells assessed as inhibition of translation at 0.07 to 0.33 uM preincubated for 6 hrs followed by transfection measured after 48 hrs by dual-glo luciferase reporter gene assay; assay type: cell-based; summary of the method: as §2
Homo sapiens [21] = species: Homo sapiens; experiment: Stabilization of human KRAS utr-1 G-quadruplex RNA assessed as change in melting temperature at 4 ligand to RNA ratio after 1 hr in presence of 5 or 10 fold excess 21 mer RNA duplex by UV-visible spectrophotometer
Summary of the method: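 The utr-1 G4 RNA was UV-melted with ligand at ligand/G4 ratio r = 4, with a 5- or 10-fold excess of 21-mer RNA duplex added to test quadruplex-over-duplex competition.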

Homo sapiens [22] = species: Homo sapiens; experiment: Stabilization of human KRAS 5'-UTR G-quadruplex RNA at 3'-end of CMV promoter transfected in human PANC1 cells assessed as inhibition of translation preincubated for 6 hrs followed by transfection measured after 48 hrs by dual-glo luciferase reporter gene assay; assay type: cell-based
Summary of the method: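 Renilla reporter pRL-CMV-UTR carries the 192-nt KRAS 5′-UTR inserted downstream of the CMV promoter. Panc-1 cells were pretreated 6 h (0–1.6 μM), then cotransfected (10 ng) with 200 ng Firefly plasmid under a G4-mutated HRAS promoter. Dual-Glo was read after 48 h, expressed as Renilla/Firefly T/C × 100.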

PANC-1 [23] = experiment: Inhibition of colony formation in human PANC1 cells at 0.25 to 0.5 uM after 18 days by methylene blue assay relative to control; assay type: functional
Summary of the method: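 Panc-1 cells were plated in 60 mm dishes with compound. After 18 days they were fixed and stained 10 min with 2.5% methylene blue in 50% ethanol. Colonies of more than 50 cells were counted.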

Cytomegalovirus = experiment: Stabilization of CMV promoter lacking KRAS 5'-UTR G-quadruplex RNA transfected in human PANC1 cells assessed as inhibition of translation at 0.15 to 0.6 uM preincubated for 6 hrs followed by transfection measured after 48 hrs by dual-glo luciferase reporter gene assay; assay type: cell-based
Summary of the method: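 Renilla reporter pRL-CMV lacks the KRAS 5′-UTR. Panc-1 cells were pretreated 6 h, then cotransfected (10 ng) with 200 ng Firefly plasmid under a G4-mutated HRAS promoter. Dual-Glo was read after 48 h, expressed as Renilla/Firefly T/C × 100 versus untreated cells.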

Kd [3] | ΔTm (Homo sapiens [6]) | IC50 (PANC-1 [8]) | Drug uptake [9] | Kd [10] | Selectivity ratio [11] | Kd [12] | Kd [13] | ΔTm (Homo sapiens [14]) | ΔTm (Homo sapiens [15]) | Selectivity ratio [16] | Selectivity ratio [17] | Kd [18] | Drug uptake [19] | Compound | Activity (PANC-1 [1]) | Activity (PANC-1 [2]) | inhibition (Homo sapiens [4]) | Activity (Homo sapiens [5]) | Activity (PANC-1 [7]) | further results
– | – | – | – | – | – | – | – | – | – | – | – | – | – | N=C(N)NCCNc1c2c(c(NCCNC(=N)N)c3sccc13)C(=O)c1ccccc1C2=O | inactive | inactive | – | – | – | –
294 nM | < 20 °C | 900 nM | Active | 83 nM | 2 to 6 | 91 nM | 278 nM | < 20 °C | < 20 °C | 2 to 6 | 2 to 6 | 482 nM | – | NCCNc1c2c(c(NCCN)c3sccc13)C(=O)c1ccccc1C2=O | Active | inactive | Dose-dependent effect | < 10% | 20.6% | –
– | – | – | – | – | – | – | – | – | – | – | – | – | Active | N=C(N)NCCNc1c2c(c(NCCNC(=N)N)c3occc13)C(=O)c1ccccc1C2=O | inactive | inactive | – | – | – | –
251 nM | < 32 °C | 260 nM | Active | 96 nM | 2 to 6 | 75 nM | 626 nM | < 32 °C | < 32 °C | 2 to 6 | 2 to 6 | 514 nM | Active | NCCNc1c2c(c(NCCN)c3occc13)C(=O)c1ccccc1C2=O | Active | 50% | Dose-dependent effect | < 10% | 32.5% | inhibition (Homo sapiens [20]): Dose-dependent effect; Activity (Homo sapiens [21]): Active; inhibition (Homo sapiens [22]): Dose-dependent effect; inhibition (INH) (PANC-1 [23]): 80%; inhibition (Cytomegalovirus): inactive
